Experimental data taken from ChEMBL document CHEMBL1765010, “Reversible competitive α-ketoheterocycle inhibitors of fatty acid amide hydrolase containing additional conformational constraints in the acyl side chain: orally active, long-acting analgesics” (J Med Chem, 2011).
Active and inactive are the calls of the source. The calls are words filed in the database; no cut-off is given here.

Assays:
Mus musculus [1] = assay: Inhibition of FAAH in C57Bl/6J mouse brain assessed as increase of 2-arachidonoylglycerol level at 50 mg/kg, po after 1 hr relative to control; assay type: functional
Outline: (§1)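 Male C57Bl/6J mice (<6 months, 20–28 g) given compound orally as a PEG300 solution at 10, 25 or 50 mg/kg, with 3 mice per group in the 50 mg/kg p.o. comparison; brains collected 1 h post-dose. Lipids extracted in CHCl3:MeOH:Tris pH 8.0 with deuterated internal standards, then measured by C18 LC-ESI-MS/MS relative to vehicle-treated mice.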

Mus musculus [2] = assay: Toxicity in C57BL/6 mouse assessed as hypomotility at 50 mg/kg, po; assay type: organism-based; parameters: dose 50 mg/kg, route oral; conditions: in vivo
Mus musculus [3] = assay: Inhibition of FAAH in C57Bl/6J mouse brain assessed as increase of N-palmitoyl ethanolamine level at 50 mg/kg, po; assay type: functional, organism-based; parameters: dose 50 mg/kg; conditions: TDE = time-dependent effect
Outline: (§2)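 Male C57Bl/6J mice (<6 months, 20–28 g) given a single oral dose as a PEG300 solution. Brains were homogenized in CHCl3:MeOH:Tris pH 8.0 containing deuterated internal standards. The organic extract was analysed by reverse-phase C18 LC–ESI triple-quadrupole MS for anandamide, PEA, OEA and 2-AG. Dose series (10, 25, 50 mg/kg) was sampled at 1 h; the 50 mg/kg time course ran to 9 h. Three mice per group in the i.p./p.o. comparison.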

Mus musculus [4] = assay: Inhibition of FAAH in C57Bl/6J mouse brain assessed as increase of anandamide level at 50 mg/kg, po; assay type: functional, organism-based; parameters: dose 50 mg/kg; conditions: TDE = time-dependent effect; outline: as §2
Mus musculus [5] = assay: Inhibition of FAAH in C57Bl/6J mouse brain assessed as increase of anandamide level at 30 mg/kg, ip after 1 hr relative to control; assay type: functional; conditions: route intraperitoneal
Outline: (§3)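 Male C57Bl/6J mice (<6 months, 20–28 g) dosed i.p. at 30 mg/kg in 18:1:1 saline:ethanol:emulphor emulsion; brains taken 1 h later. One mouse in the initial screen, 3 per group in the follow-up. Brain homogenized in CHCl3:MeOH:Tris pH 8.0 with deuterated lipid standards; organic extract quantified by reverse-phase C18 LC-ESI-MS/MS against vehicle controls.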

[6] = target: T1, Fatty-acid amide hydrolase 1 (Homo sapiens) (UniProt O00519); assay: Competitive inhibition of full-length human FAAH expressed in COS-7 cells by Lineweaver-Burk analysis; assay type: cell-based
T1 sequence (whole entry): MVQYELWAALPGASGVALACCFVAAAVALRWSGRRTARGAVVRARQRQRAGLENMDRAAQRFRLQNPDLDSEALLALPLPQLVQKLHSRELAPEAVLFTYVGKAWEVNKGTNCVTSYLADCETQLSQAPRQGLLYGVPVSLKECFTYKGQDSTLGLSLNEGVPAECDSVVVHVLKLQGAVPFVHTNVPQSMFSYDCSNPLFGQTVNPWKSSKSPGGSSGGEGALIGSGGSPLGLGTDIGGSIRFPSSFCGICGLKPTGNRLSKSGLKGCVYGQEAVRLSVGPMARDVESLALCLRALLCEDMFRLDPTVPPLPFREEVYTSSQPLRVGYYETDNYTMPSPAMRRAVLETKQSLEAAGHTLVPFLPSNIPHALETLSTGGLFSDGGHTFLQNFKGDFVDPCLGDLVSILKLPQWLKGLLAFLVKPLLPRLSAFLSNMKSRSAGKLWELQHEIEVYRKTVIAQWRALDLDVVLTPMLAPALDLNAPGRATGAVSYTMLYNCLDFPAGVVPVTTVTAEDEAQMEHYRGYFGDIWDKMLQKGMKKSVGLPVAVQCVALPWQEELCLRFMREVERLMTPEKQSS
Outline: (§4)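 Solubilized membrane lysate of COS-7 cells transiently transfected with full-length human FAAH cDNA. Aliquots quenched in 0.1 N HCl at three times; oleamide/oleic acid extracted into EtOAc and separated by TLC. Initial rates (≤10–20% conversion) analysed by Lineweaver–Burk plot.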

Mus musculus [7] = assay: Inhibition of FAAH in po dosed C57Bl/6J mouse brain assessed as increase of 2-arachidonoylglycerol level after 1 hr relative to control; assay type: functional, organism-based; outline: as §2
Mus musculus [8] = assay: Inhibition of FAAH in C57Bl/6J mouse brain assessed as increase of anandamide level at 10 to 50 mg/kg, po after up to 9 hrs; assay type: functional, organism-based; outline: as §2
Mus musculus [9] = assay: Inhibition of FAAH in C57Bl/6J mouse brain assessed as increase of N-palmitoyl ethanolamine level at 10 to 50 mg/kg, po after 1 hr relative to control; assay type: functional; conditions: dose mg/kg 10-50; outline: as §1
Mus musculus [10] = assay: Inhibition of FAAH in C57Bl/6J mouse brain assessed as increase of anandamide level at 10 to 50 mg/kg, po after 1.5 to 3 hrs; assay type: functional, organism-based
Mus musculus [11] = assay: Inhibition of FAAH in C57Bl/6J mouse brain assessed as increase of anandamide level at 10 mg/kg, po; assay type: functional; parameters: scale not given: the % may be the effect or the level left; outline: as §1
Mus musculus [12] = assay: Analgesic activity in C57BL/6 mouse chronic constriction injury model assessed as reversal of von Frey filament-induced mechanical allodynia at 50 mg/kg, po measured up to 6 hrs; assay type: functional, organism-based; parameters: dose 50 mg/kg
Outline: (§5)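 Male C57BL/6 mice with sciatic nerve chronic constriction injury (two silk ligatures, isoflurane anesthesia), tested from 10 days post-surgery after 2 days of apparatus habituation. Single oral dose in PEG300 or vehicle. Blinded observer tested ipsilateral and contralateral paws at 1, 3, 6 and 9 h: von Frey up-down method (0.16–6.0 g filaments, 5 stimuli each) and acetone-induced cold response. n = 9–10; mean ± SEM.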

Mus musculus [13] = assay: Inhibition of FAAH in C57Bl/6J mouse brain assessed as increase of anandamide level at 25 to 50 mg/kg, po after 1 hr relative to control; assay type: functional; conditions: dose mg/kg 25-50; outline: as §1
Mus musculus [14] = assay: Inhibition of FAAH in po dosed C57Bl/6J mouse brain assessed as increase of anandamide level after 1 hr relative to control; assay type: functional, organism-based; outline: as §2
[15] = target: T1, Fatty-acid amide hydrolase 1 (Homo sapiens); assay: Reversible inhibition of full-length human FAAH expressed in COS-7 cells by Lineweaver-Burk analysis; assay type: cell-based; outline: as §4
Mus musculus [16] = assay: Toxicity in C57BL/6 mouse assessed as hypothermia at 50 mg/kg, po; assay type: organism-based; parameters: dose 50 mg/kg, route oral; conditions: in vivo
Mus musculus [17] = assay: Inhibition of FAAH in C57Bl/6J mouse brain assessed as increase of N-palmitoyl ethanolamine level at 30 mg/kg, ip after 1 hr relative to control; assay type: functional; conditions: route intraperitoneal; outline: as §3
Mus musculus [18] = assay: Inhibition of FAAH in C57Bl/6J mouse brain assessed as increase of anandamide level at 50 mg/kg, po after 1 hr relative to control; assay type: functional; outline: as §1
Mus musculus [19] = assay: Toxicity in C57BL/6 mouse assessed as catalepsy at 50 mg/kg, po; assay type: organism-based; parameters: dose 50 mg/kg, route oral; conditions: in vivo
Mus musculus [20] = assay: Inhibition of FAAH in C57Bl/6J mouse brain assessed as increase of N-palmitoyl ethanolamine level at 50 mg/kg, po after 1 hr relative to control; assay type: functional; outline: as §1
Mus musculus [21] = assay: Inhibition of FAAH in C57Bl/6J mouse brain assessed as increase of 2-arachidonoylglycerol level at 30 mg/kg, ip after 1 hr relative to control; assay type: functional; conditions: route intraperitoneal; outline: as §3
Mus musculus [22] = assay: Analgesic activity in C57BL/6 mouse chronic constriction injury model assessed as reversal of paws ipsilateral to CCI surgery at 50 mg/kg, po measured up to 9 hrs; assay type: functional, organism-based; parameters: dose 50 mg/kg; outline: as §5

Q: Which “fold change (FC)” value (Mus musculus [1]) does the source give for `O=C(c1ncc(-c2ccccn2)o1)[C@H]1CCc2cc(Oc3ccccc3)ccc2C1` here?
A: 1.4

Q: What about the Activity (Mus musculus [2]) of the same compound?
A: Non-toxic

Q: And the Activity (Mus musculus [3])?
A: tde

Q: And the Activity (Mus musculus [4])?
A: tde

Q: What about the “fold change (FC)” value (Mus musculus [5]) of the same compound?
A: 5.1

Q: And the inhibition [6]?
A: Active

Q: And the Activity (Mus musculus [7])?
A: Dose-dependent effect

Q: And the Activity (Mus musculus [8])?
A: Active

Q: And the “fold change (FC)” value (Mus musculus [9])?
A: 5.5

Q: What about the Activity (Mus musculus [10]) of the same compound?
A: Active

Q: And the Activity (Mus musculus [11])?
A: >90%

Q: And the Activity (Mus musculus [12])?
A: Active

Q: What about the “fold change (FC)” value (Mus musculus [13]) of the same compound?
A: 12

Q: What about the Activity (Mus musculus [14]) of the same compound?
A: Dose-dependent effect

Q: And the inhibition [15]?
A: Active

Q: What about the Activity (Mus musculus [16]) of the same compound?
A: Non-toxic

Q: And the “fold change (FC)” value (Mus musculus [17])?
A: 7.2

Q: And the fold change (FC) (Mus musculus [18])?
A: 13

Q: What about the Activity (Mus musculus [19]) of the same compound?
A: Non-toxic

Q: What about the fold change (FC) (Mus musculus [20]) of the same compound?
A: 7.7

Q: What about the “fold change (FC)” value (Mus musculus [21]) of the same compound?
A: 0.9

Q: And the Activity (Mus musculus [22])?
A: Active
